Results from ChEMBL document CHEMBL1141705, “Optimization of a series of multi-isoform PI3 kinase inhibitors” (Bioorg Med Chem Lett, 2008).

Assays:
[1] = Distribution coefficient, log D of the compound; format: physicochemical; settings: octanol/water
Summary of the method: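 logD was determined experimentally at pH 7.4.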

[2] = AUC in Han/Wistar rat at 3 mg/kg, po; format: ADME, organism-based; design: dose 3 mg/kg, route oral; settings: plasma
Summary of the method: (§1)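 Han-Wistar rats received a single oral dose of 3 mg/kg. Plasma Cmax is reported in ng/mL and AUC in ng h/mL.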

[3] = Cmax in Han/Wistar rat at 3 mg/kg, po; format: ADME, organism-based; design: dose 3 mg/kg, route oral; settings: in vivo; summary of the method: as §1

logD [1]	AUC [2]	Cmax [3]	SMILES
0.6	–	–	CC1(C)Cc2nc(N3CCOc4ccc(Nc5ccc(N6CCNCC6)nn5)cc43)sc2C(=O)N1
1.94	78 ng·h/mL	14 ng/mL	CC1(C)Cc2nc(N3CCOc4ccc(-c5ccc(N)nn5)cc43)sc2C(=O)N1
1.16	–	–	CC1(C)Cc2nc(N3CCOc4ccc(-c5cnn(CCN)c5)cc43)sc2C(=O)N1
–	807 ng·h/mL	187 ng/mL	COC[C@H](O)Cn1cc(-c2ccc3c(c2)N(c2nc4c(s2)C(=O)NC(C)(C)C4)CCO3)cn1
1.76	–	–	CN1CCN(c2ccc(Nc3ccc4c(c3)N(c3nc5c(s3)C(=O)NC(C)(C)C5)CCO4)nn2)CC1
2.19	495 ng·h/mL	159 ng/mL	COCC(O)Cn1cc(-c2ccc3c(c2)N(c2nc4c(s2)C(=O)NC(C)(C)C4)CCO3)cn1 (stereo unspecified)
2.45	–	–	CC1(C)Cc2nc(N3CCOc4ccc(-c5ccc(N6CCNCC6)nn5)cc43)sc2C(=O)N1
2.94	–	–	CC1(C)Cc2nc(N3CCOc4ccc(-c5cnn(Cc6cccnc6)c5)cc43)sc2C(=O)N1
1.97	–	–	Cc1cc(C)c(Nc2ccc3c(c2)N(c2nc4c(s2)C(=O)NC(C)(C)C4)CCO3)nn1
3	–	–	Cc1nn(C)cc1-c1ccc2c(c1)N(c1nc3c(s1)C(=O)NC(C)(C)C3)CCO2
3.23	–	–	Cc1nn(C)c(C)c1-c1ccc2c(c1)N(c1nc3c(s1)C(=O)NC(C)(C)C3)CCO2
0.38	–	–	Cc1nn(CCCN)cc1-c1ccc2c(c1)N(c1nc3c(s1)C(=O)NC(C)(C)C3)CCO2
2.61	–	–	CN(C)c1ccc(-c2ccc3c(c2)N(c2nc4c(s2)C(=O)NC(C)(C)C4)CCO3)nn1
3.72	–	–	CC1(C)Cc2nc(N3CCOc4ccc(Nc5ccc(-c6ccccc6)nn5)cc43)sc2C(=O)N1
3.04	–	–	Cc1n[nH]c(C)c1-c1ccc2c(c1)N(c1nc3c(s1)C(=O)NC(C)(C)C3)CCO2
2.39	345 ng·h/mL	105 ng/mL	Cc1ccc(Nc2ccc3c(c2)N(c2nc4c(s2)C(=O)NC(C)(C)C4)CCO3)nn1
2.63	–	–	Cn1cc(-c2ccc3c(c2)N(c2nc4c(s2)C(=O)NC(C)(C)C4)CCO3)cn1
3.57	591 ng·h/mL	139 ng/mL	CCn1nc(C)c(-c2ccc3c(c2)N(c2nc4c(s2)C(=O)NC(C)(C)C4)CCO3)c1C
3.91	455 ng·h/mL	103 ng/mL	CC1(C)Cc2nc(N3CCOc4ccc(-c5cnn(Cc6ccccc6)c5)cc43)sc2C(=O)N1
2.74	–	–	COc1ccc(Nc2ccc3c(c2)N(c2nc4c(s2)C(=O)NC(C)(C)C4)CCO3)nn1
2.74	1000 ng·h/mL	195 ng/mL	CC(C)(O)Cn1cc(-c2ccc3c(c2)N(c2nc4c(s2)C(=O)NC(C)(C)C4)CCO3)cn1
1.98	–	–	Cn1ncc(-c2ccc3c(c2)N(c2nc4c(s2)C(=O)NC(C)(C)C4)CCO3)c1N
2.68	–	–	CC1(C)Cc2nc(N3CCOc4ccc(-c5cn[nH]c5)cc43)sc2C(=O)N1
2.32	–	–	Cc1ccc(-c2ccc3c(c2)N(c2nc4c(s2)C(=O)NC(C)(C)C4)CCO3)nn1
0.22	–	–	COc1ccc(-c2ccc3c(c2)N(c2nc4c(s2)C(=O)NC(C)(C)C4)CCO3)nn1
2.3	–	–	Cc1nn(CC(C)(C)O)c(C)c1-c1ccc2c(c1)N(c1nc3c(s1)C(=O)NC(C)(C)C3)CCO2
1.75	–	–	CN1CCN(c2ccc(-c3ccc4c(c3)N(c3nc5c(s3)C(=O)NC(C)(C)C5)CCO4)nn2)CC1
2.73	–	–	CCn1cc(-c2ccc3c(c2)N(c2nc4c(s2)C(=O)NC(C)(C)C4)CCO3)cn1
